Here are results for one compound from ChEMBL document CHEMBL5678799 (Biochem J, 2009).

Structures are written as SMILES. Activity calls are given as the source filed them. No cut-off for these calls is given here.

Assay [1] concerns the target T1, mTORC2 (Homo sapiens) (UniProt P42345+Q6R327+Q9BVC4+Q9BPZ7). The settings on record: HEK293, dose 30-1000 nM, time 30.0 min.
Assay [2] concerns the target T2, mTORC1 (Homo sapiens) (UniProt P42345+Q8N122+Q9BVC4). Conditions: HEK293, dose 30.0 nM, time 30.0 min.
Assay [3] has as its target Mitogen-activated protein kinase 1 (Homo sapiens) (UniProt P28482). Put plainly: Inhibition of recombinant human N-terminal GST-tagged ERK2 (2 to 360 residues) expressed in Escherichia coli assessed as remaining activity at 10 uM using MBP as substrate incubated for 30 mins in presence of [gamma-33P]ATP by filter binding method relative to control. The method in brief:
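Incubation was 30 min at room temperature (21 °C) under conditions linear with time and enzyme amount. Activity is reported as percent of control lacking compound, triplicate mean ± S.D.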

Assay [4] can be described thus: Inhibition of recombinant human N-terminal His6-tagged PKBbeta S474D mutant (120 to 481 residues) expressed in baculovirus infected Sf21 cells assessed as remaining activity at 10 uM using crosstide peptide as substrate incubated for 30 mins in presence of [gamma-33P]ATP by filter binding method relative to control. Conditions: condition cancer, 0.5 h. The method in brief:
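Assays ran 30 min at 21 °C, robotically and in the linear range. Remaining activity is given relative to incubations lacking compound, as the average of triplicate determinations ± S.D.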

In assay [5] the target is Glycogen synthase kinase-3 beta (Homo sapiens) (UniProt P49841). Description: Inhibition of recombinant human His6-tagged GSK3beta (2 to 420 residues) expressed in baculovirus infected Sf21 cells assessed as remaining activity at 10 uM using phospho-GS2 peptide as substrate incubated for 30 mins in presence of [gamma-33P]ATP by filter binding method relative to control. The method in brief:
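Radiometric kinase panel run robotically at 21 °C for 30 min, linear in time and enzyme. […] Activity expressed as percentage of control without inhibitor; triplicate determinations.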

The target in assay [6] is MAP/microtubule affinity-regulating kinase 3 (Homo sapiens) (UniProt P27448). Description: Inhibition of recombinant human N-terminal His6-tagged MARK3 (2 to 729 residues) expressed in baculovirus infected Sf21 cells assessed as remaining activity at 1 uM using CHKtide as substrate incubated for 30 mins in presence of [gamma-33P]ATP by filter binding method relative to control.
Sequence of MAP/microtubule affinity-regulating kinase 3 (Homo sapiens) (P27448 whole entry, looked up, the tested form may be a part): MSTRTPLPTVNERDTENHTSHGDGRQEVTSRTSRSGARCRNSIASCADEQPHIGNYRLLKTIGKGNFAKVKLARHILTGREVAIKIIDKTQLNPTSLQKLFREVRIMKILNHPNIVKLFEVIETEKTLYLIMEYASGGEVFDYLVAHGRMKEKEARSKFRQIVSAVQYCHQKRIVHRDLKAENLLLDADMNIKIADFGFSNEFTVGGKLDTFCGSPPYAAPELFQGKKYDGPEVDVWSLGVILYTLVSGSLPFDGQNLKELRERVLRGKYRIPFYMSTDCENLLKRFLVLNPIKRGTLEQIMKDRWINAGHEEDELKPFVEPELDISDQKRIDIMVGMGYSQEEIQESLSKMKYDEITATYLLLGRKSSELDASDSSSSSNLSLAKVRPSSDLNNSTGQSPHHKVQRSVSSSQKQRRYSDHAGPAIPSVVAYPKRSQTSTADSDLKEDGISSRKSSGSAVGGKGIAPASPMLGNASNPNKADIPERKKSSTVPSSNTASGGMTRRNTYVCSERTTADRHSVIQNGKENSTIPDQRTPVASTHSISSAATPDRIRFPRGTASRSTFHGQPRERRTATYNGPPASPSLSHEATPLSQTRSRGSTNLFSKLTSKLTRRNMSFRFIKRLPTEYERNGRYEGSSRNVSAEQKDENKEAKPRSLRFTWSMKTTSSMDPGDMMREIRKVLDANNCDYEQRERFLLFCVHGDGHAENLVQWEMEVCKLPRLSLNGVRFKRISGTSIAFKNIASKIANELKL

In another assay the test system is MEF. Description: Inhibition of mTORC2 in serum starved Rictor knockout MEF cells assessed as reduction IGF1-stimulated AKT phosphorylation at Thr308 residue at 100 to 1000 nM incubated for 20 mins by immunoblot analysis. The assay is classed as cell-based. Conditions: Mus musculus, dose 100-1000 nM. The method in brief: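 Serum withdrawn 16 h. Inhibitor or vehicle given 30 min before stimulation with 50 ng/ml IGF-1 for 20 min. Lysed in Tris lysis buffer and immunoblotted for Akt Thr308 phosphorylation with ECL detection. Applies to HEK-293 and to wild-type, Rictor, Sin1 or mLST8 knockout MEFs. Three independent experiments.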
For orientation: A western blot detects proteins with antibodies after separation by electrophoresis.

The target in assay [7] is T1, mTORC2 (Homo sapiens). The settings on record: HEK293, dose 30-1000 nM, time 30.0 min. The source holds these as a separate data set.
In assay [8] the target is T1, mTORC2 (Homo sapiens). The settings on record: HEK293, dose 30-1000 nM, time 30.0 min. The source holds these as a separate data set.
Assay [9] addresses 3-phosphoinositide-dependent protein kinase 1 (Homo sapiens) (UniProt O15530). Description: Inhibition of recombinant human His6-tagged PDK1 (52 to 556 residues) expressed in baculovirus infected Sf21 cells assessed as remaining activity at 10 uM using PDKtide as substrate incubated for 30 mins in presence of [gamma-33P]ATP by filter binding method relative to control. The procedure, abridged:
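Robotic radiometric panel assay, 30 min at room temperature (21 °C), with 10 mM magnesium acetate. […] Compound at 1 or 10 µM. Residual activity expressed relative to compound-free control; triplicate average ± S.D.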

Assay [10] has as its target Homeodomain-interacting protein kinase 2 (Homo sapiens) (UniProt Q9H2X6). Put plainly: Inhibition of recombinant human N-terminal GST-tagged HIPK2 (165 to 564 residues) expressed in Escherichia coli assessed as remaining activity at 1 uM using MBP as substrate incubated for 30 mins in presence of [gamma-33P]ATP by filter binding method relative to control. The procedure, abridged:
(§1)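 Radiometric kinase panel run robotically at room temperature (21 °C) for 30 min, linear in time and enzyme. […] Activity is expressed as percent of control without compound, from triplicate determinations ± S.D.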

Assay [11] concerns the target T2, mTORC1 (Homo sapiens). The settings on record: HEK293, dose 30-1000 nM, time 30.0 min.
Assay [12] concerns the target T1, mTORC2 (Homo sapiens). Conditions: HEK293, dose 30-1000 nM, time 30.0 min. The source holds these as a separate data set.
Assay [13] deals with Aurora kinase B (Homo sapiens) (UniProt Q96GD4). Description: Inhibition of recombinant human N-terminal His6-tagged Aurora B (1 to 344 residues) expressed in Escherichia coli assessed as remaining activity at 10 uM using LRRLSLGLRRLSLGLRRLSLGLRRLSLG as substrate incubated for 30 mins in presence of [gamma-33P]ATP by filter binding method relative to control.
Sequence of Aurora kinase B (Homo sapiens) (Q96GD4 whole entry, the tested form may be a part): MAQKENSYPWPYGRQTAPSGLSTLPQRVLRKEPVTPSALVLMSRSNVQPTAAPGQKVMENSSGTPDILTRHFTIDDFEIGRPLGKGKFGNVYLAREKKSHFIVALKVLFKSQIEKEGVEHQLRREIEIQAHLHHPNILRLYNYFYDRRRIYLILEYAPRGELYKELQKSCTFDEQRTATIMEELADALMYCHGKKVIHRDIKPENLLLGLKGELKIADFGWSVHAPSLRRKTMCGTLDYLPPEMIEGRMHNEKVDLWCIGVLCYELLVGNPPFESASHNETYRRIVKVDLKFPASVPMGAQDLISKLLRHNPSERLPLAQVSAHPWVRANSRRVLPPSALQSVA
Assay [14] concerns the target T2, mTORC1 (Homo sapiens). The settings on record: HEK293, dose 100-300 nM, time 30.0 min.
In assay [15] the target is T2, mTORC1 (Homo sapiens). The settings on record: HEK293, dose 30-1000 nM, time 30.0 min. The source holds these as a separate data set.
Assay [16] addresses Insulin-like growth factor 1 receptor (Homo sapiens) (UniProt P08069). Put plainly: Inhibition of recombinant human N-terminal His6-tagged IGF1R (954 to 1367 residues) expressed in baculovirus infected Sf21 cells assessed as remaining activity at 10 uM using KKKSPGEYVNIEFG as substrate incubated for 30 mins in presence of [gamma-33P]ATP by filter binding method relative to control. The method in brief: as §1

The target of assay [17] is MAP kinase-interacting serine/threonine-protein kinase 1 (Homo sapiens) (UniProt Q9BUB5). Description: Inhibition of recombinant human N-terminal GST-tagged C-terminal His6-tagged MNK1 (2 to 424 residues) expressed in Escherichia coli assessed as remaining activity at 1 uM using eIF4E as substrate incubated for 30 mins in presence of [gamma-33P]ATP by filter binding method relative to control.
Sequence of MAP kinase-interacting serine/threonine-protein kinase 1 (Homo sapiens) (Q9BUB5 whole entry, looked up, the tested form may be a part): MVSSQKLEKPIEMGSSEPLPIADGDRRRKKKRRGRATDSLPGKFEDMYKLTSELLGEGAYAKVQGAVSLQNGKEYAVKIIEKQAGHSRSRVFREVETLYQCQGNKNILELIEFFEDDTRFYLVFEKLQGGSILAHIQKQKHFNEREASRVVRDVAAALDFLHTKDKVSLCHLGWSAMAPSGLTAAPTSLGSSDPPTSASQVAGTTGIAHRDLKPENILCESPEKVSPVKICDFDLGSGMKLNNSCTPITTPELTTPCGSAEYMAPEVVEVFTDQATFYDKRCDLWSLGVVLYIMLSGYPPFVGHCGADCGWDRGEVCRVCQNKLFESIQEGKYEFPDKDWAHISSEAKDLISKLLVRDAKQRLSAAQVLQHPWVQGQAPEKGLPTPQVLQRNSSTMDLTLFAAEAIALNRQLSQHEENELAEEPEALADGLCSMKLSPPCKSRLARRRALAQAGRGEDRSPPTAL

In assay [18] the target is MAP kinase-activated protein kinase 2 (Homo sapiens) (UniProt P49137). Description: Inhibition of recombinant human N-terminal GST/C-terminal Myc-tagged MAPKAPK2 (46 to 400 residues) expressed in Escherichia coli assessed as remaining activity at 1 uM using KKLNRTLSVA as substrate incubated for 30 mins in presence of [gamma-33P]ATP by filter binding method relative to control. The procedure, abridged: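 Incubations ran robotically for 30 min at room temperature (21 °C) under linear conditions. Results are percent activity remaining versus controls without compound, as the mean of triplicates ± S.D.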
Sequence of MAP kinase-activated protein kinase 2 (Homo sapiens) (P49137 whole entry, looked up, the tested form may be a part): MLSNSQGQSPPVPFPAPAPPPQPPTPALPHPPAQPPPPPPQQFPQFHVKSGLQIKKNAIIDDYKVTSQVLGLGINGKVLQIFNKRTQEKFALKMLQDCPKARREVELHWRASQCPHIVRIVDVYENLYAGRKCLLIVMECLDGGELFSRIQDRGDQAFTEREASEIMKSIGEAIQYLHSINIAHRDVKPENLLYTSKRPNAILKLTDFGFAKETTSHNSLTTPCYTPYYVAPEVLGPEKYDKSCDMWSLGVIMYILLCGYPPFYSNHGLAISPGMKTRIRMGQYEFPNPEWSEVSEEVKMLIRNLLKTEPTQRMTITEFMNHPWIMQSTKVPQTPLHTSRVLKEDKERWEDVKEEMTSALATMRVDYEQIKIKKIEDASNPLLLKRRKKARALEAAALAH

Sequence of Glycogen synthase kinase-3 beta (Homo sapiens) (P49841 whole entry, looked up, the tested form may be a part): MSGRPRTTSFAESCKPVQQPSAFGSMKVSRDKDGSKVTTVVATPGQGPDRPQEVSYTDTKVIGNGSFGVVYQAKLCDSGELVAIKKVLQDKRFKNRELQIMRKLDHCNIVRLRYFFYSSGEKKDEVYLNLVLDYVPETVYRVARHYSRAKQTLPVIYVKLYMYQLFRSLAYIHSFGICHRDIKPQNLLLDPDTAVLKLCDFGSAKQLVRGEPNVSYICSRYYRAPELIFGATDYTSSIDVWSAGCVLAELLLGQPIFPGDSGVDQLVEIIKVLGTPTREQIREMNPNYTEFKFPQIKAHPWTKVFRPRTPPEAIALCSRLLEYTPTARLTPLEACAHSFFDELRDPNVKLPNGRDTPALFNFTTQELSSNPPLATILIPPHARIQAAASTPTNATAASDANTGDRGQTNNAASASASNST
Sequence of Mitogen-activated protein kinase 1 (Homo sapiens) (P28482 whole entry, the tested form may be a part): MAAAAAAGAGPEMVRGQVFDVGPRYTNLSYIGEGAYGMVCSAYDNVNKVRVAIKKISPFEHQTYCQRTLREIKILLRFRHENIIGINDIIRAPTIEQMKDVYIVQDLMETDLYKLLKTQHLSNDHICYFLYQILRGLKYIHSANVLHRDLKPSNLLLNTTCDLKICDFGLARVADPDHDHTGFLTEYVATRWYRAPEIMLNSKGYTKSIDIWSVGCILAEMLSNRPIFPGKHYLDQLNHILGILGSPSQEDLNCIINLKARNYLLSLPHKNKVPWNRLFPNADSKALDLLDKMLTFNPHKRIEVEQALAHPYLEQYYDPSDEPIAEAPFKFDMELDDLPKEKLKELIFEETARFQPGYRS
Sequence of Homeodomain-interacting protein kinase 2 (Homo sapiens) (Q9H2X6 whole entry, looked up, the tested form may be a part): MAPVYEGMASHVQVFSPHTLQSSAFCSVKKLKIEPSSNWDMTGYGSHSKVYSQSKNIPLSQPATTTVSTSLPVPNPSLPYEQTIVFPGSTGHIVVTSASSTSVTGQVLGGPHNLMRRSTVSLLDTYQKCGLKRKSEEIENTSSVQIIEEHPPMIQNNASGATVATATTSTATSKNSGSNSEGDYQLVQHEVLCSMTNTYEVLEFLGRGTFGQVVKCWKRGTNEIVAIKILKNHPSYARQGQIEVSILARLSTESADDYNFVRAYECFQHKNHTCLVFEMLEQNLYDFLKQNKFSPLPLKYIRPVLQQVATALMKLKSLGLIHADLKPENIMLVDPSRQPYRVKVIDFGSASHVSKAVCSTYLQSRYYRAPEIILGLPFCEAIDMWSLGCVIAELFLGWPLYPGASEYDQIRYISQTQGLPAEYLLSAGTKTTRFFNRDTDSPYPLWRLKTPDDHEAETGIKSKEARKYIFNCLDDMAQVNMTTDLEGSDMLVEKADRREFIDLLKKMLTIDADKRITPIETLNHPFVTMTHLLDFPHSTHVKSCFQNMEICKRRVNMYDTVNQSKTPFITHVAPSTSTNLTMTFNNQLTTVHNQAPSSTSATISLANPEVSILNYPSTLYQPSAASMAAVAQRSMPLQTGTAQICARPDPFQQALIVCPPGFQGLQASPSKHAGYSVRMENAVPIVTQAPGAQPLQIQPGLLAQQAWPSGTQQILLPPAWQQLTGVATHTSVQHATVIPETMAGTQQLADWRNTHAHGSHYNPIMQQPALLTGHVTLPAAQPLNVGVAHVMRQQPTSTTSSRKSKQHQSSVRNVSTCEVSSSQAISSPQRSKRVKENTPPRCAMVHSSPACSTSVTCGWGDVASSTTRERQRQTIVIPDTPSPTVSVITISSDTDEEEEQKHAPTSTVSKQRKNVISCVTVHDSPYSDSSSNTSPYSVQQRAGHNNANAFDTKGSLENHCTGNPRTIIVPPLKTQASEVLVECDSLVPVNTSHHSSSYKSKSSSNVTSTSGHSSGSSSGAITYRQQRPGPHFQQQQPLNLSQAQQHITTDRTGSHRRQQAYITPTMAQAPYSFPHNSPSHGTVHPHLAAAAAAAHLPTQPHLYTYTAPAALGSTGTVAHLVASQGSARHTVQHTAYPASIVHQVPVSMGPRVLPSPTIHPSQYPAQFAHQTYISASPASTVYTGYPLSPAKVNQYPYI
Sequence of 3-phosphoinositide-dependent protein kinase 1 (Homo sapiens) (O15530 whole entry, the tested form may be a part): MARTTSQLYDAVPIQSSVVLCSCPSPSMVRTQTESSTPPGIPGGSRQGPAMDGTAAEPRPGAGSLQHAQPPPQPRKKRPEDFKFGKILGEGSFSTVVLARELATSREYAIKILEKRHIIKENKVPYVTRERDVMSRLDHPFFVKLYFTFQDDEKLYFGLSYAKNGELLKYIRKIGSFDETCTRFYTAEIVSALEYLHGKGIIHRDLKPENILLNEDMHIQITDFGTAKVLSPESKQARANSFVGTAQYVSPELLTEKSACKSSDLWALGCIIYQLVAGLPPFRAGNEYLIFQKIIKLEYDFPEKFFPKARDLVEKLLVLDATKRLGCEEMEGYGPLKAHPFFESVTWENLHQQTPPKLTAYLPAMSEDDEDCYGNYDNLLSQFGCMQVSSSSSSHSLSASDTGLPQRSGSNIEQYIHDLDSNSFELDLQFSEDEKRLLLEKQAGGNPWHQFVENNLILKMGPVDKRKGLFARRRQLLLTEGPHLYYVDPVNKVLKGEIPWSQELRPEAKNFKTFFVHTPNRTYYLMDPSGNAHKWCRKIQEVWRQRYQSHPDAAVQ

Consider `COc1ccc(-c2ccc3c(N4CCOCC4)nc(N4C[C@@H](C)O[C@@H](C)C4)nc3n2)cc1CO` [Ku-0063794], for which the inhibition entry was “Dose-Dependent Effect” at mTORC2 (Homo sapiens) [1]; “Dose-Dependent Effect” at mTORC2 (Homo sapiens) [7]; “Dose-Dependent Effect” on mTORC2 (Homo sapiens) [8]; “Dose-Dependent Effect” at mTORC1 (Homo sapiens) [11]; “Dose-Dependent Effect” at mTORC2 (Homo sapiens) [12]; 100% on mTORC1 (Homo sapiens) [14]. For the same compound, the inhibition result at mTORC1 (Homo sapiens) [15] is “Dose-Dependent Effect”. Also, the inhibition result on mTORC1 (Homo sapiens) [2] and with MEF was “Active” in each case. In addition, the Activity was 92% in [3]; 107% in assay [4]; 91% in [5]; 93% in assay [6]; 91% in assay [9]; 89% in assay [10]. In addition, the Activity in assay [13] is 86%; in [16], 89%; in assay [17], 111%; in assay [18], 98%.

What is called inhibition is the change of the read-out against control, counted positive when it falls.
